Results of several laboratories.
Lines come from different studies, so protocols differ.
Cell line: HepG2
Read-out: cell growth or viability

With `CC(=O)O[C@@]12CO[C@@H]1C[C@H](O)[C@@]1(C)C(=O)[C@H](O)C3=C(C)[C@@H](OC(=O)[C@H](O)[C@@H](NC(=O)OC(C)(C)C)c4ccccc4)C[C@@](O)([C@@H](OC(=O)c4ccccc4)[C@H]21)C3(C)C` the IC50 was 0.11 µM (CCK-8; 72 h).
For `Oc1ccccc1-c1nc2ccccc2[nH]1`, the IC50 was 68.3 µM (MTT; 48 h).
For `Oc1c(Br)cc(Br)c2cccnc12`, the IC50 was over 100 µM (MTT; 48 h).
`COc1cc2ncnc(Nc3ccc(F)c(Cl)c3)c2cc1NC(=O)N/N=C/CN1CCN(C)CC1` gave an IC50 of 2.23 µM (MTT; 72 h).
The IC50 of `O=c1cc(-c2ccc(O)c(O)c2)oc2cc(O)cc(O)c12` is reported as 15.2 µM (WST-1; 48 h).
`CC1=C(O)C(=O)C=C2C1=CC=C1[C@@]2(C)CC[C@@]2(C)[C@@H]3C[C@](C)(C(=O)OCCCCCCO)CC[C@]3(C)CC[C@]12C` gave an IC50 of 10.7 µM (MTT; 48 h).
For `Clc1ccc(-c2nc3ccccc3[nH]2)c(Cl)c1`, the IC50 was 37.5 µM (MTT; 48 h).
`CC(C)(C)NC(=O)NNC(=O)c1ccc(Nc2nccc(-c3ccccn3)n2)cc1` gave an IC50 of over 40 µM (MTT).
With `COc1ccc(-c2csc(Nc3ccc4c(O)ncnc4c3)n2)cc1` the IC50 was 17.3 µM (MTT).
With `Nc1ncnc2c1ncn2[C@@H]1O[C@H](CO)[C@@H](O)[C@H]1O` the IC50 was 55.1 µM (WST-1; 48 h).
`Cc1ccc(-c2ccc(O)cc2)c(C(=C2C=CC(=O)C=C2)c2ccc(O)cc2)c1C#Cc1ccc(O)cc1` has an IC50 of 16.4 µM (MTT; 48 h).
`Cc1ccc(-c2cc(-c3ccc4oc(=O)cc(C)c4c3O)nc(N)n2)cc1` has an IC50 of over 128 µg/mL (MTT; 72 h).
The IC50 of `Cc1ccc2nc(-c3cc(Br)ccc3O)[nH]c2c1` is reported as 8.93 µM (MTT; 48 h).
With `CCCCNC(=O)NNC(=O)c1cccc(Nc2nccc(-c3ccncc3)n2)c1` the IC50 was over 40 µM (MTT; 24 h).
`COC(=O)CN=c1scc(-c2ccccc2)n1-c1ccccc1[N+](=O)[O-]` gave an IC50 of 15.4 µM (MTT).
For `O=[N+]([O-])c1ccc(-c2csc(Nc3ccc4c(O)ncnc4c3)n2)cc1`, the IC50 was 6.87 µM (MTT).
The IC50 of `CC1=C(O)C(=O)C=C2C1=CC=C1[C@@]2(C)CC[C@@]2(C)[C@@H]3C[C@](C)(C(=O)OCCCO)CC[C@]3(C)CC[C@]12C` is reported as 0.75 µM (MTT; 48 h).
The IC50 of `Oc1c(I)cc(Cl)c2cccnc12` is reported as 58.6 µM (MTT; 48 h).
For `CC1(C)[C@@H](O)CC[C@]2(C)[C@H]3C(=O)C=C4[C@@H]5C[C@@](C)(C(=O)O)CC[C@]5(C)CC[C@@]4(C)[C@]3(C)CC[C@@H]12`, the IC50 was over 100 µM (MTT; 48 h).
`C[C@H]1[C@@H](O)O[C@@H]2O[C@@]3(C)CC[C@H]4[C@H](C)CC[C@@H]1[C@@]24OO3` gave an IC50 of over 50 µM (CCK-8; 48 h).
`O=C(N/N=C/CN1CCCC1)Nc1cc2c(Nc3ccc(F)c(Cl)c3)ncnc2cc1O[C@H]1CCOC1` has an IC50 of 2.09 µM (MTT; 72 h).
`COc1cccc2c1C(=O)c1c(O)c3c(c(O)c1C2=O)C[C@@](O)(C(=O)CO)C[C@@H]3O[C@H]1C[C@H](N)[C@H](O)[C@H](C)O1` gave an IC50 of 3.6 µM (MTT; 24 h).
The IC50 of `CCN(CC)CCn1cccc1/C=N/NC(=O)Nc1cc2c(Nc3ccc(F)c(Cl)c3)ncnc2cc1OC` is reported as 1.62 µM (MTT; 72 h).
`CC(=O)Oc1ccc2c(c1)C(C)=CC(C)(C)N2Cc1ccccc1` has an IC50 of 36 µM (MTT; 72 h).
With `C=CCn1c(-c2ccc([N+](=O)[O-])cc2)nc2ccc(C)cc21` the IC50 was 63.5 µM (MTT).
`CCN(CC)CCn1cccc1/C=N/NC(=O)Nc1cc2c(Nc3ccc(F)c(Cl)c3)ncnc2cc1O[C@H]1CCOC1` gave an IC50 of 0.54 µM (MTT; 72 h).
`COc1cc(C2Oc3cc([C@H]4Oc5cc(O)cc(O)c5C(=O)[C@@H]4O)ccc3OC2CO)ccc1O` (stereo partly shown) has an IC50 of 24.3 µM (CCK-8; 72 h).
For `Oc1ncnc2cc(Nc3nc(-c4ccc(Br)cc4)cs3)ccc12`, the IC50 was 9.85 µM (MTT).
For `CC1=C(O)C(=O)C=C2C1=CC=C1[C@@]2(C)CC[C@@]2(C)[C@@H]3C[C@](C)(C(=O)OCCCCCCCCO)CC[C@]3(C)CC[C@]12C`, the IC50 was 3.3 µM (MTT; 48 h).
With `Cc1cc(=O)oc2ccc(-c3cc(-c4ccccc4)nc(N)n3)c(O)c12` the IC50 was over 128 µg/mL (MTT; 72 h).
`COc1cc2ncnc(Nc3ccc(F)c(Cl)c3)c2cc1NC(=O)N/N=C/c1cccn1CCN1CCCCC1` has an IC50 of 0.05 µM (MTT; 72 h).
`Cc1ccc2nc(-c3ccncc3)[nH]c2c1` gave an IC50 of 52.6 µM (MTT; 48 h).
`Cl.Oc1cccc2c1[nH]c1c(C3=CC4(O)CC/C=C\CCCCN5CCC3C3(CC6/C=C\CCCCN6C43)C5)nccc12` (single isomer, unassigned; (+)) gave an IC50 of 1.5 µg/mL (neutral red; 48 h).
`O=C(N/N=C/c1cccn1CCN1CCCC1)Nc1cc2c(Nc3ccc(F)c(Cl)c3)ncnc2cc1O[C@H]1CCOC1` has an IC50 of 0.64 µM (MTT; 72 h).
`CCOc1ccc(-c2nc3ccccc3[nH]2)cc1` has an IC50 of 43.1 µM (MTT; 48 h).
`CCNC(=O)NNC(=O)c1ccc(Nc2nccc(-c3ccc(Cl)cc3)n2)cc1` gave an IC50 of 20.3 µM (MTT; 24 h).
`Cc1cc(=O)oc2ccc(-c3cc(-c4cccs4)nc(N)n3)c(O)c12` gave an IC50 of over 128 µg/mL (MTT; 72 h).
For `COc1ccnc(-c2cc(OC)ccn2)c1`, the IC50 was over 50 µM (MTT; 48 h).
The IC50 of `C=CCNC1=C2C[C@@H](C)C[C@H](OC)[C@H](O)[C@@H](C)/C=C(\C)[C@H](OC(N)=O)[C@@H](OC)/C=C\C=C(/C)C(=O)NC(=CC1=O)C2=O` is reported as 0.086 µM (MTT).
With `CC1=C(O)C(=O)C=C2C1=CC=C1[C@@]2(C)CC[C@@]2(C)[C@@H]3C[C@](C)(C(=O)OCCCn4ccc5ccccc54)CC[C@]3(C)CC[C@]12C` the IC50 was over 100 µM (MTT; 48 h).
With `COc1ccc(Nc2nc(-n3nc(C)cc3C)nc(-n3nc(C)cc3C)n2)cc1` the IC50 was 5.42 µM (MTT; 72 h).
The IC50 of `CC1=C(O)C(=O)C=C2C1=CC=C1[C@@]2(C)CC[C@@]2(C)[C@@H]3C[C@](C)(C(=O)OCCCCCCCO)CC[C@]3(C)CC[C@]12C` is reported as 7.21 µM (MTT; 48 h).
The IC50 of `COc1cc2ncnc(Nc3ccc(F)c(Cl)c3)c2cc1NC(=O)N/N=C/CN1CCOCC1` is reported as 4.42 µM (MTT; 72 h).
`Oc1cccc(-c2nc3ccccc3[nH]2)c1` has an IC50 of 83 µM (MTT; 48 h).
The IC50 of `CNC(=O)c1cc(Oc2ccc(NC(=O)Nc3ccc(Cl)c(C(F)(F)F)c3)cc2)ccn1` is reported as 16.9 µM (MTT; 24 h).
With `C=CCn1c(-c2ccc(Cl)c(Cl)c2)nc2ccccc21` the IC50 was 66.1 µM (MTT).
For `Nc1nc(-c2ccc(NC(=O)c3ccc(Cl)c(Cl)c3)cc2F)c[nH]1`, the IC50 was 16.9 µM (XTT; 24 h).
The IC50 of `O=C(N/N=C/c1cccn1CCN1CCOCC1)Nc1cc2c(Nc3ccc(F)c(Cl)c3)ncnc2cc1O[C@H]1CCOC1` is reported as 1.68 µM (MTT; 72 h).
`O=Cc1ccc(CO)o1` has an IC50 of 77.7 µM (WST-1; 48 h).
